Results published in ChEMBL document CHEMBL1250505, “Synthesis and biological property of some novel 1,3,4-oxadiazoles” (2010).

Legend:
Format in all cases: functional
[1] = tested on: Escherichia coli; assay: Antibacterial activity against Escherichia coli at 50 ug/ml after 24 to 48 hrs by cup-plate method; conditions: read-out: IZ
Summary of the method: (§1)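 Sterile nutrient agar cooled to […] and seeded with 18-24 h sub-cultures, then poured at about 45-50 mL per dish. Wells cut with a 6 mm sterile cork borer and filled with 0.1 mL of each of two test dilutions. Plates incubated inverted at 37 °C for 24–48 h; inhibition zone diameters measured in mm. Streptomycin and procaine penicillin served as standards.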

[2] = tested on: Mus musculus; assay: Analgesic activity in albino mouse assessed as paw licking latency at 100 mg/kg after 4 hrs by Eddy's hot plate method
Summary of the method: (§2)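 Albino mice of either sex, fasted 24 h, 6 per group. Compounds given at 100 mg/kg; control group received 2% acacia suspension, standard group pentazocine 35 mg/kg. Hot plate held at 55 ± 1 °C. Reaction time is the time to lick a hind paw or leap off the plate, recorded at 0, 30, 60, 120 and 240 min after dosing.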

[3] = tested on: Mus musculus; assay: Analgesic activity in albino mouse assessed as paw licking latency at 100 mg/kg after 1 hr by Eddy's hot plate method; summary of the method: as §2
[4] = tested on: Pseudomonas aeruginosa; assay: Antibacterial activity against Pseudomonas aeruginosa at 50 ug/ml after 24 to 48 hrs by cup-plate method; conditions: read-out: IZ; summary of the method: as §1
[5] = tested on: Mus musculus; assay: Analgesic activity in albino mouse assessed as paw licking latency at 100 mg/kg after 2 hrs by Eddy's hot plate method; summary of the method: as §2
[6] = tested on: Pseudomonas aeruginosa; assay: Antibacterial activity against Pseudomonas aeruginosa at 100 ug/ml after 24 to 48 hrs by cup-plate method; conditions: read-out: IZ; summary of the method: as §1
[7] = tested on: Staphylococcus aureus; assay: Antibacterial activity against Staphylococcus aureus at 100 ug/ml after 24 to 48 hrs by cup-plate method; conditions: read-out: IZ; summary of the method: as §1
[8] = tested on: Staphylococcus aureus; assay: Antibacterial activity against Staphylococcus aureus at 50 ug/ml after 24 to 48 hrs by cup-plate method; conditions: read-out: IZ; summary of the method: as §1
[9] = tested on: Mus musculus; assay: Analgesic activity in albino mouse assessed as paw licking latency at 100 mg/kg after 0.5 hrs by Eddy's hot plate method; summary of the method: as §2
[10] = tested on: Bacillus subtilis; assay: Antibacterial activity against Bacillus subtilis at 50 ug/ml after 24 to 48 hrs by cup-plate method; conditions: read-out: IZ; summary of the method: as §1
[11] = tested on: Bacillus subtilis; assay: Antibacterial activity against Bacillus subtilis at 100 ug/ml after 24 to 48 hrs by cup-plate method; conditions: read-out: IZ; summary of the method: as §1
[12] = tested on: Escherichia coli; assay: Antibacterial activity against Escherichia coli at 100 ug/ml after 24 to 48 hrs by cup-plate method; conditions: read-out: IZ; summary of the method: as §1

| Structure (SMILES) | zone of inhibition at 50 µg/mL [1] | Time [2] | Time [3] | zone of inhibition at 50 µg/mL [4] | Time [5] | zone of inhibition at 100 µg/mL [6] | zone of inhibition at 100 µg/mL [7] | zone of inhibition at 50 µg/mL [8] | Time [9] | zone of inhibition at 50 µg/mL [10] | zone of inhibition at 100 µg/mL [11] | zone of inhibition at 100 µg/mL [12] |
| --- | --- | --- | --- | --- | --- | --- | --- | --- | --- | --- | --- | --- |
| COC(=O)CCCSc1nnc(-c2cccc(-c3ccccc3F)c2)o1 | 9 mm | 4.49 s | 4.62 s | 13 mm | 4.84 s | 21 mm | 17 mm | 15 mm | 4.53 s | 9 mm | 16 mm | 16 mm |
| COC(=O)CCCSc1nnc(-c2cccc(-c3cccc(Cl)c3)c2)o1 | 18 mm | 5.59 s | 5.36 s | 6 mm | 6.58 s | 18 mm | 16 mm | 10 mm | 4.96 s | 11 mm | 18 mm | 19 mm |
| COc1ccc(F)cc1-c1cccc(-c2nnc(SCCCCF)o2)c1 | 12 mm | 4.55 s | 4.48 s | 7 mm | 4.72 s | 15 mm | 15 mm | 12 mm | 4.35 s | 10 mm | 17 mm | 19 mm |
| COc1ccccc1-c1cccc(-c2nnc(SCCCCF)o2)c1 | 12 mm | 6.01 s | 5.01 s | 6 mm | 6.17 s | 15 mm | 21 mm | 15 mm | 4.9 s | 15 mm | 20 mm | 16 mm |
| FCCCCSc1nnc(-c2cccc(-c3ccccc3F)c2)o1 | 13 mm | 4.47 s | 4.69 s | 17 mm | 4.87 s | 18 mm | 20 mm | 13 mm | 4.62 s | 20 mm | 22 mm | 19 mm |
| FCCCCSc1nnc(-c2cccc(-c3cccc(Cl)c3)c2)o1 | 12 mm | 6.44 s | 5.79 s | 15 mm | 8.35 s | 20 mm | 12 mm | 5 mm | 5.56 s | 15 mm | 20 mm | 15 mm |
| COc1ccc(F)cc1-c1cccc(-c2nnc(SCCCC#N)o2)c1 | 10 mm | 4.74 s | 4.86 s | 15 mm | 4.99 s | 18 mm | 13 mm | 7 mm | 4.92 s | 7 mm | 18 mm | 18 mm |
| COc1ccccc1-c1cccc(-c2nnc(SCCCC#N)o2)c1 | 10 mm | 5.59 s | 5.4 s | 9 mm | 6.57 s | 20 mm | 18 mm | 12 mm | 5.25 s | 17 mm | 20 mm | 20 mm |
| CN[C@@H]1[C@H](O[C@H]2[C@H](O[C@H]3[C@H](O)[C@@H](O)[C@H](N=C(N)N)[C@@H](O)[C@@H]3N=C(N)N)O[C@@H](C)[C@]2(O)C=O)O[C@@H](CO)[C@H](O)[C@H]1O [STREPTOMYCIN] | 21 mm |  |  | 21 mm |  | 25 mm |  |  |  |  |  | 25 mm |
